Source: ChEMBL document CHEMBL3872215, “Optimization and biological evaluation of aminopyrimidine-based IκB kinase β inhibitors with potent anti-inflammatory effects” (Eur J Med Chem, 2016)
Activity calls are given as the source filed them. The rule behind the calls is not given here.

What was measured:
[1] = target: T1, Inhibitor of nuclear factor kappa-B kinase subunit beta (Homo sapiens, UniProt O14920); assay: Inhibition of IKKbeta (unknown origin)
T1 sequence (O14920 whole entry): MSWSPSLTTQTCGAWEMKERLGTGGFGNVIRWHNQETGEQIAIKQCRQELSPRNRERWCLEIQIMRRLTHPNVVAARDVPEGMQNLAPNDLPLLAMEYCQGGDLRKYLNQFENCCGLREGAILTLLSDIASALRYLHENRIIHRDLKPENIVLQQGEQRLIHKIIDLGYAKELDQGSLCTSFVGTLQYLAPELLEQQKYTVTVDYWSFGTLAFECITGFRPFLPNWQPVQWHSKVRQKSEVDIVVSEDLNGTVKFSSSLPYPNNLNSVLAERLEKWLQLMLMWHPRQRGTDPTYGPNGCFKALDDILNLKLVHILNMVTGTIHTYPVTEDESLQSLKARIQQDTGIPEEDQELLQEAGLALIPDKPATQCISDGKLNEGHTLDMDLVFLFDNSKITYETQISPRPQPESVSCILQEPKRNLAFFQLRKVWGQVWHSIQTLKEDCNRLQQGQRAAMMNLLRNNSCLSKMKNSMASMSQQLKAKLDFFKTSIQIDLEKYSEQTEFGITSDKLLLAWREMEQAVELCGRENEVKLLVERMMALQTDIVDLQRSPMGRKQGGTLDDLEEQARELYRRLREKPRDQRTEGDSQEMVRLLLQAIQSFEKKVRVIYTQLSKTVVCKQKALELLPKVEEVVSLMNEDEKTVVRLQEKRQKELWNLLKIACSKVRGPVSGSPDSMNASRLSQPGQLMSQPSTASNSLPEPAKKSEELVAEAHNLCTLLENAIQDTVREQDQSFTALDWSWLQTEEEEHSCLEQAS

RAW264.7 [2] = assay: Antiinflammatory activity against mouse RAW264.7 cells assessed as inhibition of LPS induced nitrite accumulation at 1 to 5 uM preincubated for 6 hrs followed by LPS challenge measured after 18 hrs by Griess reagent based assay; type: functional, cell-based
In short: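 Cells seeded at 1 × 10^5 cells/ml and grown 24 h, then pretreated 6 h with compound at 1, 2 or 5 µM. LPS 100 ng/ml added for a further 18 h. NO production read as nitrite in the culture medium and compared with the negative control.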

[3] = Lipophilicity, logD of the compound at pH 7.4; type: physicochemical; conditions: buffer
RAW264.7 [4] = assay: Antiinflammatory activity against mouse RAW264.7 cells assessed as inhibition of LPS induced SiCAM-1 production at 5 uM preincubated for 6 hrs followed by LPS challenge measured after 18 hrs; type: functional, cell-based
In short: (§1)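 Cells cultured in DMEM with 10% FBS and 1% penicillin/streptomycin, pretreated 6 h with compound at 5 µM, then LPS 100 ng/ml for 18 h. Lysates mixed with antibody cocktail and incubated overnight on a blocked mouse cytokine array membrane, then streptavidin-HRP with chemiluminescent detection. Relative protein expression taken from densitometry of scanned images.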

[5] = target: T2, Inhibitor of nuclear factor kappa-B kinase subunit beta (Mus musculus) (UniProt O88351); assay: Inhibition of LPS induced IKKbeta-mediated NF-kappa-B p65 nuclear translocation in mouse RAW264.7 cells at 5 uM preincubated for 6 hrs followed by LPS challenge measured after 30 mins by DAPI staining based confocal laser scanning microscopic method; type: cell-based
T2 sequence (whole entry): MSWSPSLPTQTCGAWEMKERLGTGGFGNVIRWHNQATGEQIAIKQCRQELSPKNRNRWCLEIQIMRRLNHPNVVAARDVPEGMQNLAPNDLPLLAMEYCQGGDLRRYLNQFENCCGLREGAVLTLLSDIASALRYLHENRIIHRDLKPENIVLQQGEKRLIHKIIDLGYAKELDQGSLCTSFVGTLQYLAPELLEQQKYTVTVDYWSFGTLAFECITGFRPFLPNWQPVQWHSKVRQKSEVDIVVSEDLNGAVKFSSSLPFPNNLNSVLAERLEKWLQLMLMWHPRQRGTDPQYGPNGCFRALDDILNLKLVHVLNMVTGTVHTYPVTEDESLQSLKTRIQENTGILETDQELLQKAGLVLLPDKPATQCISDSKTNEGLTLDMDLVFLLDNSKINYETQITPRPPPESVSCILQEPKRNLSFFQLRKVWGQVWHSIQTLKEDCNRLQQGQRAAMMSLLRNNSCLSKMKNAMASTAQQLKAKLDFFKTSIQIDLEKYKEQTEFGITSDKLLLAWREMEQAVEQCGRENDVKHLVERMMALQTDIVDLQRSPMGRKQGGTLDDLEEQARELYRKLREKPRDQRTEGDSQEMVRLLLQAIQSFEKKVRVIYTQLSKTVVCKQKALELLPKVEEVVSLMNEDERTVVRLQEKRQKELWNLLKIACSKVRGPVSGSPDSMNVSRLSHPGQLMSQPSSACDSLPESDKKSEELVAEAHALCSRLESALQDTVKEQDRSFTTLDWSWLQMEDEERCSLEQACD
In short: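 Pretreatment 6 h with 5 µM compound, then LPS 100 ng/ml for 30 min. Cells fixed in acetone:methanol 1:1 for 10 min, blocked 1 h at room temperature, and incubated overnight at 4 °C with p-NF-κB antibody (1:50). RITC secondary (1:100) applied 1 h, nuclei stained with DAPI, and slides imaged by confocal laser scanning microscopy.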

RAW264.7 [6] = assay: Antiinflammatory activity against mouse RAW264.7 cells assessed as inhibition of LPS induced IL-6 production preincubated for 6 hrs followed by LPS challenge measured after 18 hrs by ELISA method; type: functional, cell-based
In short: (§2)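 Cells plated at 4 × 10^5 per well and left to attach overnight, then pretreated 6 h with compound (1, 2 and 5 µM) before LPS 100 ng/ml for 18 h. IL-6 and TNF-α measured in cell-free supernatants with a mouse ELISA kit, following the kit instructions.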

[7] = target: T2, Inhibitor of nuclear factor kappa-B kinase subunit beta (Mus musculus); assay: Inhibition of LPS-induced IKKbeta-mediated IkappaB-alpha phosphorylation in mouse RAW264.7 cells preincubated for 6 hrs followed by LPS challenge measured after 30 mins by Western blot method
RAW264.7 [8] = assay: Antiinflammatory activity against mouse RAW264.7 cells assessed as inhibition of LPS induced TNF-alpha production preincubated for 6 hrs followed by LPS challenge measured after 18 hrs by ELISA method; type: functional, cell-based; in short: as §2
[9] = target: T2, Inhibitor of nuclear factor kappa-B kinase subunit beta (Mus musculus); assay: Inhibition of LPS-induced IKKbeta-mediated NF-kappa-B p65 phosphorylation in mouse RAW264.7 cells preincubated for 6 hrs followed by LPS challenge measured after 30 mins by ELISA method; type: cell-based
In short: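 Cells exposed 6 h to compound at 1, 2 and 5 µM, then LPS 100 ng/ml for 30 min. Cytoplasmic phospho-NF-κB p65 measured with an ELISA kit, following the kit instructions.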

RAW264.7 [10] = assay: Antiinflammatory activity against mouse RAW264.7 cells assessed as inhibition of LPS induced I-TAC production at 5 uM preincubated for 6 hrs followed by LPS challenge measured after 18 hrs; type: functional, cell-based; in short: as §1
RAW264.7 [11] = assay: Antiinflammatory activity against mouse RAW264.7 cells assessed as inhibition of LPS induced TIMP-1 production at 5 uM preincubated for 6 hrs followed by LPS challenge measured after 18 hrs; type: functional, cell-based; in short: as §1
RAW264.7 [12] = assay: Antiinflammatory activity against mouse RAW264.7 cells assessed as inhibition of LPS induced IL-1alpha production at 5 uM preincubated for 6 hrs followed by LPS challenge measured after 18 hrs; type: functional, cell-based; in short: as §1
[13] = target: T2, Inhibitor of nuclear factor kappa-B kinase subunit beta (Mus musculus); assay: Inhibition of LPS-induced IKKbeta phosphorylation in mouse RAW264.7 cells preincubated for 6 hrs followed by LPS challenge measured after 30 mins by Western blot method
RAW264.7 [14] = assay: Antiinflammatory activity against mouse RAW264.7 cells assessed as inhibition of LPS induced nitric oxide synthase synthesis preincubated for 6 hrs followed by LPS challenge by western blot method; type: functional, cell-based

SMILES	IC50 [1]	further results
COC(=O)Nc1ccc(Nc2nccc(-c3ccc(Oc4ccccc4[N+](=O)[O-])cc3)n2)cc1	> 20000 nM	
NS(=O)(=O)c1ccc(Nc2nccc(-c3ccc(Oc4ccccc4[N+](=O)[O-])cc3)n2)cc1	34 nM	
CS(=O)(=O)Nc1ccc(Nc2nccc(-c3ccc(Oc4ccccc4[N+](=O)[O-])cc3)n2)cc1	320 nM	
Nc1ccccc1Oc1ccc(-c2ccnc(Nc3ccccc3)n2)cc1	11800 nM	
CC(C)(C)OC(=O)NCCOc1ccc(-c2ccnc(Nc3ccc(S(N)(=O)=O)cc3)n2)cc1	138 nM	
CS(=O)(=O)c1ccc(Nc2nccc(-c3ccc(Oc4ccccc4N)cc3)n2)cc1	2700 nM	
CN(C)c1ccc(Nc2nccc(-c3ccc(Oc4ccccc4N)cc3)n2)cc1	28700 nM	
N#Cc1ccc(Nc2nccc(-c3ccc(Oc4ccccc4N)cc3)n2)cc1	6200 nM	
NCCOc1ccc(-c2ccnc(Nc3ccc(S(N)(=O)=O)cc3)n2)cc1	65 nM	inhibition (RAW264.7 [2]): Active; logD [3]: 1.39
COc1ccc(Nc2nccc(-c3ccc(Oc4ccccc4N)cc3)n2)cc1	12000 nM	
CNS(=O)(=O)c1ccc(Nc2nccc(-c3ccc(Oc4ccccc4[N+](=O)[O-])cc3)n2)cc1	1100 nM	
N#Cc1ccc(-c2ccnc(Nc3ccc(S(=O)(=O)NCCO)cc3)n2)cc1	111 nM	
CC(=O)Nc1ccc(Nc2nccc(-c3ccc(Oc4ccccc4N)cc3)n2)cc1	4200 nM	
NC(=O)c1ccc(Nc2nccc(-c3ccc(Oc4ccccc4N)cc3)n2)cc1	14200 nM	
Nc1ccccc1Oc1ccc(-c2ccnc(Nc3ccc(Cl)cc3)n2)cc1	34100 nM	
N#Cc1ccc(-c2ccnc(Nc3ccc(S(N)(=O)=O)cc3)n2)cc1	58 nM	logD [3]: 3.81
Nc1ccc(-c2ccnc(Nc3ccc(S(=O)(=O)NCCO)cc3)n2)cc1	53 nM	inhibition (RAW264.7 [2]): Active; logD [3]: 0.58
CC(=O)c1ccc(Nc2nccc(-c3ccc(Oc4ccccc4N)cc3)n2)cc1	8100 nM	
Nc1ccc(-c2ccnc(Nc3ccc(S(N)(=O)=O)cc3)n2)cc1	41 nM	inhibition (RAW264.7 [4]): Active; inhibition [5]: Active; inhibition (RAW264.7 [6]): Dose-dependent effect; inhibition (RAW264.7 [2]): Active; inhibition [7]: Dose-dependent effect; inhibition (RAW264.7 [8]): Dose-dependent effect; inhibition [9]: Dose-dependent effect; inhibition (RAW264.7 [10]): Active; inhibition (RAW264.7 [11]): Active; inhibition (RAW264.7 [12]): Active; inhibition [13]: Dose-dependent effect; inhibition (RAW264.7 [14]): Dose-dependent effect
Nc1ccccc1Oc1ccc(-c2ccnc(Nc3cccc(S(N)(=O)=O)c3)n2)cc1	1600 nM	
CN(C)CCOc1ccc(-c2ccnc(Nc3ccc(S(N)(=O)=O)cc3)n2)cc1	79 nM	inhibition (RAW264.7 [2]): Active
Nc1ccccc1Oc1ccc(-c2ccnc(Nc3ccc(S(=O)(=O)Nc4nccs4)cc3)n2)cc1	1100 nM	
NS(=O)(=O)c1ccc(Nc2nccc(-c3ccc(Oc4ccccc4)cc3)n2)cc1	1520 nM	
Nc1ccccc1Oc1ccc(-c2ccnc(Nc3ccc4ncsc4c3)n2)cc1	4600 nM	
Nc1ccccc1Oc1ccc(-c2ccnc(Nc3ccc(S(N)(=O)=O)cc3)n2)cc1	97 nM	logD [3]: 3.29
CCOC(=O)Nc1ccc(Nc2nccc(-c3ccc(Oc4ccccc4[N+](=O)[O-])cc3)n2)cc1	> 20000 nM	
NS(=O)(=O)c1ccc(Nc2nccc(-c3ccc(Cl)cc3)n2)cc1	19 nM	
Cc1ccc(Nc2nccc(-c3ccc(Oc4ccccc4N)cc3)n2)cc1	> 50000 nM	
N#Cc1cccc(-c2ccnc(Nc3ccc(S(=O)(=O)NCCO)cc3)n2)c1	190 nM	inhibition (RAW264.7 [2]): Active; logD [3]: 1.49
